MEKK3 PB1 HTS: raises or lowers MEK5 binding to the human MEKK3 PB1 domain. Q99759. bead-based flow cytometry, Alexa488-MEK5 binding to MEKK3; actives lie on both sides; 0 = blocked by unlabeled MEK5, 100 = vehicle. binding response (% of control), % at 10 µM. 290,000 compounds, 1.4% hits;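 active means binding response more than 3 SD above or below the average of its plate-row segment, actives on both sides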;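 further: Alexa488 bead fluorescence after subtracting the streptavidin-only scavenger bead signal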
MEKK2mut PB1 HTS: signal of MEK5 binding to mutant human MEKK2 PB1 domain | bead flow cytometry, Alexa488-MEK5 binding to MEKK2 mutant | 290,000 compounds, 0.35% hits | percent response, % at 10 µM; in the data active means percent response above about 24%, passing the limit was not always enough
Apaf-1 inh: blocks human Apaf-1 apoptosome activity. O14727. reconstituted apoptosome caspase-3 activity, DEVD-Rh110 fluorescence. inhibition, % at 20 µM. 330,000 compounds, 0.71% hits; active means inhibition of at least 40% at 20 µM;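 further: plate controls were DMSO wells for no effect and DEVD-CHO caspase inhibitor wells for full effect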
Target sequence (O14727 whole entry, looked up): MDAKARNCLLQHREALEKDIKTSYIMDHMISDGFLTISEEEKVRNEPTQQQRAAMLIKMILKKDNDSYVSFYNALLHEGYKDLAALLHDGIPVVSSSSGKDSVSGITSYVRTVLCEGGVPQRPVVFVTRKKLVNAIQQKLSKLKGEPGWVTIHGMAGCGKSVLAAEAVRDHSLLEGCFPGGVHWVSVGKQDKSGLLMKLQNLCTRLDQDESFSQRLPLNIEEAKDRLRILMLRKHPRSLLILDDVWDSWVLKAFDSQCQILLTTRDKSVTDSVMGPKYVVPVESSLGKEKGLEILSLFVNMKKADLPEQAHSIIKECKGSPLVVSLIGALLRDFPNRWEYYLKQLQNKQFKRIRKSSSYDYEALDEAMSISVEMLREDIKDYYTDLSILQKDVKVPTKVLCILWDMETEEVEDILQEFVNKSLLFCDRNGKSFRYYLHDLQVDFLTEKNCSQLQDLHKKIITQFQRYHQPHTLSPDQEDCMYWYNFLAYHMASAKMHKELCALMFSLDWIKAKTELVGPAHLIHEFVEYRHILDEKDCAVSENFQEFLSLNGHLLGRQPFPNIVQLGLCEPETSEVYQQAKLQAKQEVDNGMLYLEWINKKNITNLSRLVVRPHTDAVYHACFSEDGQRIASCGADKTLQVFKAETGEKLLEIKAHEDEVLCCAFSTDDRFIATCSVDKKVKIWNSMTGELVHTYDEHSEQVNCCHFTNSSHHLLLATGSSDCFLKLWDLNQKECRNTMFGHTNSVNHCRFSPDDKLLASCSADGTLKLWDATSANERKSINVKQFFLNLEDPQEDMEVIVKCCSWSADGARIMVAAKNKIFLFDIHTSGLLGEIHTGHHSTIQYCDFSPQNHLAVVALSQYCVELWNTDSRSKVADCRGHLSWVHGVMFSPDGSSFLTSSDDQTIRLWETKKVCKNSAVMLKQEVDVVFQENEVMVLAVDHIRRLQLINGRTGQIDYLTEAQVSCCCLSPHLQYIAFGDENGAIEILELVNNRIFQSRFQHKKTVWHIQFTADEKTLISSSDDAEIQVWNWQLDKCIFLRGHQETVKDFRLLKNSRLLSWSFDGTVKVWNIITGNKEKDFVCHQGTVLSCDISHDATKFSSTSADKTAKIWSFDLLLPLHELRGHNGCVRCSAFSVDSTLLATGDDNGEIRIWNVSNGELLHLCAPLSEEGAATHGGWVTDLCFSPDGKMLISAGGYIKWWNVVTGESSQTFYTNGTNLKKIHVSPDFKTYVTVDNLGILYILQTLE
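Material: cell-free apoptosome with Apaf-1, procaspase-3 and caspase-9; Buffer or medium: Hepes pH 7.5 with detergent and BSA; Reagent: cytochrome c trigger plus (Z-DEVD)2-Rh110 caspase-3 substrate; Times: compound with Apaf-1, dATP, procaspase-3 30 min, then 50 min reaction, room temperature; Technique: Rh110 fluorescence intensity.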
MEKK2 WT-MEK5: raises or lowers MEK5 binding to wildtype human MEKK2 PB1 domain; Q9Y2U5; bead flow cytometry, Alexa488-MEK5 binding to MEKK2 WT; actives lie on both sides; binding response (% of control), % at 10 µM; 290,000 compounds, 1.1% hits; AID 1531; in the data active means binding response below about 67% or above about 130%
UBC13 polyUb: human UBC13 polyubiquitination inhibition. UBC13 polyubiquitin chain formation, TR-FRET. P61088. inhibition, % at 20 µM. 330,000 compounds, 0.47% hits; in the data active means inhibition above about 45%, passing the limit was not always enough
MEKK2wt confirm: raises or lowers MEK5 binding to wildtype human MEKK2, retest; binding response (% of control), % at 10 µM; 5,900 compounds, 2.4% hits; bead flow cytometry, Alexa488-MEK5 binding to MEKK2 WT; actives lie on both sides; shares compounds with MEKK3 PB1 HTS; AID 1892; in the data active means binding response below about 16% or above about 210%; inactive means in between
MEKK2mut confirm: signal of MEK5 binding to mutant human MEKK2, retest; 5,900 compounds, 2% hits; AID 1893; shares compounds with MEKK3 PB1 HTS; percent response, % at 10 µM; bead flow cytometry, Alexa488-MEK5 binding to MEKK2 mutant; in the data active means percent response mostly above about 71%, no sharp cut-off; inactive means mostly below about 38%;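 further: higher means compound restores mutant binding toward wildtype level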
MEKK3-MEK5 inh: confirmation of inhibitors of MEK5 binding to human MEKK3; bead flow cytometry, Alexa488-MEK5 binding to MEKK3; hits give low values; 5,900 compounds, 1.8% hits; binding response (% of control), % at 10 µM; shares compounds with MEKK3 PB1 HTS;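 active means binding response below 72% of control, or above a set upper limit, though filed actives all read lower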;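 further: 100% = DMSO only wells and 0% = binding blocked by excess unlabeled MEK5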
Starred values were filed as active, the others as inactive; ? = inconclusive; . = no result shown; [ ] = remark or other dose. In the library only some 2.9% were active in any assay of this set; here they are far more common.

SMILES | MEKK3 PB1 HTS | MEKK2mut PB1 HTS | Apaf-1 inh | MEKK2 WT-MEK5 | UBC13 polyUb | MEKK2wt confirm | MEKK2mut confirm | MEKK3-MEK5 inh
COC(=O)CCCC1=CC2=C(c3ccccc3)C(=O)C(C)(OC(=O)C3CCCC3)C(=O)C2=CN1C1CC1 (stereo not given) | 122.0 | 1.0 | 16.6 | 155.0* | -29.7 | 103.0 | 0.0 | 102.0
CCN1CCN(CCc2nc3cc(NC(=O)COc4ccc(Cl)cc4)ccc3n2C)CC1 | 95.0 | -6.0 | 8.1 | 100.0 | 10.5 | . | . | .
COc1ccc(NS(=O)(=O)c2cc(C(=O)N3CCN(C(C)=O)CC3)ccc2Cl)cc1 | 71.0*[inhibitor] | -2.0 | -2.3 | 77.0 | 2.1 | 102.0 | 4.0 | 104.0
COC(=O)N/N=C/c1cc(Cl)cc(Cl)c1OCc1ccc(F)cc1 | 97.0 | -1.0 | 18.8 | 101.0 | -5.6 | . | . | .
CN1CCc2c(sc3c2C(=O)NC(c2ccco2)N3)C1 (stereo not given) | 97.0 | -1.0 | 3.0 | 95.0 | -5.9 | . | . | .
O=C(CSc1nc2ccccc2s1)NCc1cc([N+](=O)[O-])ccc1O | . | . | -1.1 | . | -11.4 | . | . | .
COc1ccc(CNC(=O)CCCN2C(=O)c3ccccc3C2=O)cc1 | 119.0 | 1.0 | 14.3 | 110.0 | -11.1 | . | . | .
CC(=O)Nc1cc(-c2ccc(Cl)cc2)[nH]n1 | 96.0 | -6.0 | 2.0 | 85.0 | -1.8 | . | . | .
COC(=O)c1c(C)oc(C)c(C(=O)OC)c1=O | 102.0 | 5.0 | -3.9 | 100.0 | 4.6 | . | . | .
O=C(NCCCN1CCCCCC1)c1ccc(CS(=O)(=O)Cc2ccccc2F)o1 | 83.0 | 28.0* | . | 200.0* | . | 179.0 | 41.0 | 75.0
COc1ccc(CSc2nc3ccccc3c(=O)[nH]2)cc1F | 6.0*[inhibitor] | -23.0 | 6.1 | 9.0*[inhibitor] | -2.1 | 100.0 | 0.0 | 104.0
COc1ccc(C(C)=O)cc1CSc1nc2ccccc2c(=O)n1-c1cccc(C)c1 | 156.0* | -1.0 | -1.4 | 102.0 | 6.5 | 98.0 | 0.0 | 105.0
O=C(CSc1nnc(Cn2cnc3ccccc32)o1)Nc1cccc2ccccc12 | 13.0*[inhibitor] | -15.0 | -3.2 | 19.0*[inhibitor] | -6.0 | 99.0 | 4.0 | 104.0
NC(=O)NC(=O)C(c1ccccc1)N1CCN(S(=O)(=O)Cc2ccccc2)CC1 (stereo not given) | . | . | -0.1 | . | 5.5 | . | . | .
CCC(C)(C)NC(=O)CN(Cc1ccco1)C(=O)CCC(=O)Nc1nccs1 | 102.0 | -1.0 | 1.8 | 100.0 | 0.0 | . | . | .
O=C(O)CC(NC(=O)C1c2ccccc2Oc2ccccc21)c1ccc(OC2CCCC2)cc1 (stereo not given) | 96.0 | -7.0 | -1.9 | 93.0 | -5.3 | . | . | .
CC1(C)CC(=O)C2=C(C1)OC(N)=C([N+](=O)[O-])C2c1ccc(F)cc1 (stereo not given) | 137.0* | 27.0 | -7.2 | 137.0 | 1.0 | 106.0 | 3.0 | 102.0
CC1=C(C(=O)OCCOc2ccccc2)C(c2coc3ccccc3c2=O)C2=C(CCCC2=O)N1 (stereo not given) | 69.0*[inhibitor] | -2.0 | -16.1 | 81.0 | -2.4 | 103.0 | -4.0 | 101.0
Cc1cc(C)nc(NS(=O)(=O)c2ccc(NC(=O)c3ccc(O)cc3O)cc2)n1 | 103.0 | 5.0 | -2.8 | 108.0 | ? | . | . | .
CC(=O)Nc1ccccc1C(=O)C(=O)Nc1cccc(C(=O)NCc2ccccc2)c1 | 96.0 | -2.0 | 0.4 | 95.0 | -4.9 | . | . | .
CCN(CC(=O)Nc1ccc(N2CCOCC2)cc1)C(=O)Cc1ccccc1 | . | . | 7.4 | . | -18.0 | . | . | .
CC(C)CSc1nnc2[nH]c(=O)cc(N)n12 | 60.0*[inhibitor] | 3.0 | -3.3 | 86.0 | 1.0 | 99.0 | -2.0 | 100.0
COc1cc(OC)nc(Oc2cc(C=O)ccc2OC)n1 | 94.0 | 0.0 | 8.8 | 97.0 | 2.9 | . | . | .
CC(C)(C)C(=O)COC(=O)c1cc(-c2cccnc2)nc2ccccc12 | 94.0 | -7.0 | 8.3 | 91.0 | 3.2 | . | . | .
CCS(=O)(=O)c1nc(S(=O)(=O)c2ccc(Cl)cc2)c(N2CCN(CCO)CC2)s1 | 107.0 | 4.0 | -2.0 | 105.0 | -3.1 | . | . | .
Cc1c(N2C(=O)c3ccc(Br)cc3C2=O)c(=O)n(-c2ccccc2)n1C | 2.0*[inhibitor] | -16.0 | 0.6 | 3.0*[inhibitor] | -16.2 | 97.0 | 5.0 | 100.0
